The target of assay [1] is CLK1 (Mus musculus). Briefly: Inhibition of CLK1 (unknown origin).
The target in assay [2] is Casein kinase I delta/epsilon (Sus scrofa). In words: Inhibition of CK1 delta/epsilon (unknown origin).
Assay [3] addresses DYRK1A (Rattus norvegicus). In words: Inhibition of DYRK1A (unknown origin).
The test system of assay [4] is DYRK1A (Rattus norvegicus). Briefly: Inhibition of DYRK1A (unknown origin) at 10 uM in presence of gamma[33P]ATP relative to control.
Assay [5] addresses Glycogen synthase kinase-3 alpha/beta (Sus scrofa). Briefly: Inhibition of GSK-3 alpha/beta (unknown origin).
In assay [6] the test system is CLK1 (Mus musculus). In words: Inhibition of CLK1 (unknown origin) at 10 uM in presence of gamma[33P]ATP relative to control.
Assay [7] deals with CDK2/Cyclin A2 (Homo sapiens) (UniProt P24941+P20248). Briefly: Inhibition of full length human CDK2/CyclinA at 10 uM using histone H1 as substrate in presence of gamma[33P]ATP. The assay is classed as protein-complex assay.
Assay [8] concerns the target Cyclin-dependent kinase 1/cyclin B1 (Homo sapiens) (UniProt P06493+P14635). Briefly: Inhibition of full length recombinant human CDK1/CyclinB1 expressed in baculovirus infected Sf9 insect cells at 10 uM using histone H1 as substrate in presence of gamma[33P]ATP. The method in brief: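 Buffer G (40 mM Tris pH 7.5, 20 mM MgCl2, 0.1 mg/ml BSA) with 0.8 µg/µl histone H1 and 15 µM [γ-33P]ATP. Compound tested at 10 µM; activity as % of the no-inhibitor control; n = 2, mean ± range.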

Assay [9] has as its target Cyclin-dependent kinase 5/CDK5 activator 1 (Homo sapiens) (UniProt Q00535+Q15078). In words: Inhibition of full length recombinant human CDK5/p25 expressed in bacteria at 10 uM using histone H1 as substrate in presence of gamma[33P]ATP. The method in brief: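 Buffer B (25 mM MOPS pH 7, β-glycerophosphate, p-nitrophenyl-phosphate, EGTA, 15 mM MgCl2, DTT, orthovanadate) with 0.8 µg/µl histone H1 and 15 µM [γ-33P]ATP. Compound tested at 10 µM; activity as % of the no-inhibitor control; n = 2, mean ± range.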

Assay [10] has as its target CDK9/cyclin T1 (Homo sapiens) (UniProt O60563+P50750). In words: Inhibition of full length recombinant human CDK9/CyclinT expressed in baculovirus infected Sf9 insect cells at 10 uM using YSPTSPSYSPTSPSYSPTSPSKKKK as substrate in presence of gamma[33P]ATP.
In assay [11] the target is Dual specificity protein kinase CLK1 (Mus musculus) (UniProt P22518). Briefly: Competitive inhibition of full length recombinant mouse CLK1 expressed in bacteria using GRSRSRSRSRSR peptide as substrate in presence of varying levels of ATP by double-reciprocal method.

Active and inactive are the calls of the source. The calls are words filed in the database; no cut-off is given here.

Sequence of Cyclin-dependent kinase 5/CDK5 activator 1 (Homo sapiens) (Q00535 whole entry): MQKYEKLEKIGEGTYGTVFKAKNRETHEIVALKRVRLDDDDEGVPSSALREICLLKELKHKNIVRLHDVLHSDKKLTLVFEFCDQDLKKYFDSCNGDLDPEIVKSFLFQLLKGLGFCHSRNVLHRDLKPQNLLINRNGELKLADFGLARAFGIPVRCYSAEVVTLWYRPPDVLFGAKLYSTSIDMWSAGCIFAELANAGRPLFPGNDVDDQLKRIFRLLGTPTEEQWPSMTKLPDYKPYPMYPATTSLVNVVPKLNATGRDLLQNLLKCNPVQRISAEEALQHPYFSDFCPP
Sequence of Cyclin-dependent kinase 5/CDK5 activator 1 (Homo sapiens) (Q15078 99-307 partner limits assumed): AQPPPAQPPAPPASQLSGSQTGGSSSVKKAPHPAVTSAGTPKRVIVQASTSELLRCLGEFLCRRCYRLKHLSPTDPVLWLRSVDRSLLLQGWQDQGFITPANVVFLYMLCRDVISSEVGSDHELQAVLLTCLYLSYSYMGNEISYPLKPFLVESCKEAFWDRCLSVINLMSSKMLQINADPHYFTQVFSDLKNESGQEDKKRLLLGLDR
Sequence of Cyclin-dependent kinase 1/cyclin B1 (Homo sapiens) (P06493 whole entry, looked up): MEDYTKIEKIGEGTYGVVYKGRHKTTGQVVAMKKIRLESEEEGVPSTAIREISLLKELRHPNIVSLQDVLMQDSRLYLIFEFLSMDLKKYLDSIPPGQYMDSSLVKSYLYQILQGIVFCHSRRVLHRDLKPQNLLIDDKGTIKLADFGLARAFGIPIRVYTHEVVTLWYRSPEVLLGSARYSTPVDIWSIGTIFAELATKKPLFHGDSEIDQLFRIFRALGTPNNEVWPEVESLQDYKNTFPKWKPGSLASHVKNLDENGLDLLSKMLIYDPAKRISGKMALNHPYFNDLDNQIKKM
Sequence of Cyclin-dependent kinase 1/cyclin B1 (Homo sapiens) (P14635 whole entry, looked up): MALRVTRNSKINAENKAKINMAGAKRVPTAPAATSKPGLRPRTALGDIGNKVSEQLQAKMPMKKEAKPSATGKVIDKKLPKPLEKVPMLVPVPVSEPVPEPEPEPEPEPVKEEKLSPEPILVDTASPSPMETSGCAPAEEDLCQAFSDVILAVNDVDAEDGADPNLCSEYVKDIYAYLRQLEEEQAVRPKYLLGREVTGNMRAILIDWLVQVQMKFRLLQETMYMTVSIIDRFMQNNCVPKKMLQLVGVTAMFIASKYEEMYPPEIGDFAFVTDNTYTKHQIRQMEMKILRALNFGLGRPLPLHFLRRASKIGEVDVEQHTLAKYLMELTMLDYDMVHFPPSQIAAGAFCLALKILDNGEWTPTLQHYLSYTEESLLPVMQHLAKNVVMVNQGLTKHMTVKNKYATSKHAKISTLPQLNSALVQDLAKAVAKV
Sequence of Dual specificity protein kinase CLK1 (Mus musculus) (P22518 whole entry, looked up): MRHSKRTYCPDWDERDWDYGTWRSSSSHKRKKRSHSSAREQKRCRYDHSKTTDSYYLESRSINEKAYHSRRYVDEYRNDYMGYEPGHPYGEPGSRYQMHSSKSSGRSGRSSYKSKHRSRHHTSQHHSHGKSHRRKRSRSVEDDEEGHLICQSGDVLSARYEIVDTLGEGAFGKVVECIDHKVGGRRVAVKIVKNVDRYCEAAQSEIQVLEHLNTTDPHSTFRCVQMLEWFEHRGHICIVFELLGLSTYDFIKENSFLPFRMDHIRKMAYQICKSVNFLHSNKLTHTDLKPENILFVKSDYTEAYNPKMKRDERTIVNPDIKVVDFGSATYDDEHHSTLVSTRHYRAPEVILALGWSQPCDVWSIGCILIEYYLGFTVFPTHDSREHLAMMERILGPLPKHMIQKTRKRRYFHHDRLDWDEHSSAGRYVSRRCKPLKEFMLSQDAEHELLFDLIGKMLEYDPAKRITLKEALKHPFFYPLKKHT

As usually defined, the IC50 is the concentration that inhibits the measured activity by half. Low readings indicate inhibition by little substance, high ones a need for much substance. As a reminder, the inhibition is the change of the read-out against control, counted positive when it falls. Turning to `NC(=O)c1cc(-c2cn3cc(F)ccc3n2)ccc1O`, the IC50 was 1.4 µM against CLK1 (Mus musculus) [1], over 10 µM in assay [2], 4.7 µM in assay [3] and over 10 µM in assay [5]. For the same compound, the inhibition (in [4]; with CLK1 (Mus musculus) [6]) was over 50% throughout.

Turning to `NC(=O)c1cc(-c2cn3cc(O)ccc3n2)ccc1O`, the inhibition result in assay [7], in assay [8], in [9] and in assay [10] was “Active” each time.

For `NC(=O)c1cc(-c2cn3ccccc3n2)ccc1O`, the IC50 was 1 µM against CLK1 (Mus musculus) [1], over 10 µM in [2], 4 µM in assay [3] and over 10 µM in assay [5]. For the same compound, the inhibition (in assay [4]; in the assay with CLK1 (Mus musculus) [6]) was over 50% throughout.

With `NC(=O)c1cc(-c2cn3cc(N)ccc3n2)ccc1O`, the IC50 (at CLK1 (Mus musculus) [1]; in assay [2]; in [3]; in assay [5]) was over 10 µM throughout.

As to `NC(=O)c1cc(-c2cn3cc(-c4ccc([N+](=O)[O-])cc4)ccc3n2)ccc1O`, the IC50 (against CLK1 (Mus musculus) [1]; in assay [2]; in assay [3]; in assay [5]) was over 10 µM throughout.

On to `Oc1ccc(-c2cn3cc(Cl)ccc3n2)cc1`, for which the 50% inhibitory concentration (IC50) (on CLK1 (Mus musculus) [1]; in assay [2]; in assay [3]; in [5]) was over 10 µM in each case.

For `COc1cccc(-c2cn3cc(Cl)ccc3n2)c1`, the IC50 (against CLK1 (Mus musculus) [1]; in assay [2]; in [3]; in assay [5]) was over 10 µM each time.

As for `COc1cc(-c2cn3cc(Cl)ccc3n2)cc(OC)c1OC`, the IC50 (against CLK1 (Mus musculus) [1]; in assay [2]; in assay [3]; in assay [5]) was over 10 µM each time.

For `COc1cc(OC)cc(-c2cn3cc(Cl)ccc3n2)c1`, the IC50 (on CLK1 (Mus musculus) [1]; in assay [2]; in [3]; in [5]) was over 10 µM each time.

Take `NC(=O)c1cc(-c2cn3cc(Cl)ccc3n2)ccc1O`: the inhibition entry in assay [7], in [8], in assay [9] and in assay [10] was “Active” in each case.

Turning to `NC(=O)c1cc(-c2cn3cc(Br)ccc3n2)ccc1O`, the inhibition result in assay [7], in assay [8], in [9], in assay [10] and in assay [11] was “Active” each time. The half-inhibitory concentration (IC50) is 0.7 µM against CLK1 (Mus musculus) [1], over 10 µM in assay [2], 2.6 µM in assay [3] and over 10 µM in assay [5]. Further, the inhibition (in assay [4]; in the assay on CLK1 (Mus musculus) [6]) was over 50% in each case.

For the origin of these results see ChEMBL document CHEMBL3870305, “Synthesis, biological evaluation and molecular modeling studies of imidazo[1,2-a]pyridines derivatives as protein kinase inhibitors” (Eur J Med Chem, 2016).
